# In the array DNA melting data of Ke et al. (doi:10.1101/2024.01.08.574731):
# Tests used:
# [1] = folding enthalpy; higher = less favourable; fluorescence melt of hairpins on a sequencing array, two-state fit; conditions: sodium 0.088 M
# How it was run: (§1)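 With Cy3 and quencher oligos annealed, library hairpins on a sequenced MiSeq flow cell were imaged for Cy3 fluorescence in 50 mM Na-HEPES pH 8.0, 25 mM NaCl, in 2.5 °C steps up to 60 °C. Melting temperature and folding enthalpy were derived from bootstrapped two-state fits of signals normalised to pre-quench Cy3 and to control constructs. Four replicates were combined by inverse variance, with fitted temperatures raised by 9.35 °C to match UV melts.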
# [2] = melting temperature; fluorescence melt of hairpins on a sequencing array, two-state fit, raised by 9.35 °C to match UV melts; conditions: sodium 0.088 M
# How it was run: as §1
Sequence,folding enthalpy [1],Tm [2]
GATCCTCCTTAGGATC ((((((....)))))),-36.8 kcal/mol,50.9 °C
GATCCTATGAAGGATC ((((((....)))))),-34 kcal/mol,51 °C
CTCGAGAAATCGAG (((((....))))),-21.2 kcal/mol,47.9 °C
GATCCGATTACGGATC ((((((....)))))),-34.2 kcal/mol,58.4 °C
GTATGAGGAAACTTATAC ((((.((....)).)))),-25.7 kcal/mol,31.2 °C
CGGCTCGGAAACGACCCG (((.(((....))).))),-29.4 kcal/mol,42.9 °C
GCCGAGCGAAAGCGTGGC (((..((....))..))),-25.4 kcal/mol,68.3 °C
CGGCACCGGAAACGGCCG (((..(((....)))))),-29.1 kcal/mol,49.2 °C
GATCAGAGGTCTGATC ((((((....)))))),-30.6 kcal/mol,49.5 °C
GCAAGACGAAAGTCGTGC (((.(((....))).))),-32.2 kcal/mol,61.1 °C
GCTCGGCGAAAGCGTAGC (((..((....))..))),-12.9 kcal/mol,39.3 °C
GATCGCAGGGGCGATC ((((((....)))))),-34.1 kcal/mol,67.5 °C
GTTCTGCGAAAGCACAAC (((.(((....))).))),-12.6 kcal/mol,33.3 °C
GATCCATTCCTGGATC ((((((....)))))),-39.1 kcal/mol,50.3 °C
GCAGCTACGAAAGTATGC (((..(((....)))))),-15 kcal/mol,36.1 °C
GACCTGCGAAAGCAGTC (((.(((....)))))),-12.2 kcal/mol,48.5 °C
GATCGGTTCTCCGATC ((((((....)))))),-44.3 kcal/mol,60.6 °C
GTGCCCGAAAGGGACAC ((((((....))).))),-25.5 kcal/mol,58.7 °C
GGCGTGGGAAACTGCGCC ((((..(....)..)))),-52.5 kcal/mol,55.7 °C
GCGAATCGAAAGATGCGC (((.(((....))).))),-42.4 kcal/mol,60.6 °C
GCAGGCGAAAGCCTATGC ((((((....)))..))),-13.9 kcal/mol,47.6 °C
GTGTGCGAAAGCATACAC ((((((....)))..))),-18.2 kcal/mol,53.1 °C
GCGATCATTCGC ((((....)))),-26.6 kcal/mol,50.7 °C

Sequence,folding enthalpy [1],Tm [2]
GATCGACGAATCGATC ((((((....)))))),-33.7 kcal/mol,49 °C
GAATGCGAAAGCACTTC ((((((....))).))),-16.2 kcal/mol,40.9 °C
GGTTCGGGAAACTGAACC (((((.(....).))))),-47.2 kcal/mol,53.2 °C
GTGCGCCGAAAGGCCAC (((.(((....)))))),-21.3 kcal/mol,58.6 °C
GATCGAGCATTCGATC ((((((....)))))),-42.6 kcal/mol,58.2 °C
GCGCGGCGAAAGCGGAGC ((.(.((....)).).)),-22.5 kcal/mol,60.4 °C
GCAGGGCGAAAGCCTCGC ((..(((....)))..)),-16.4 kcal/mol,52 °C
GCGACCGAAAGGTGCGC ((((((....))).))),-28.9 kcal/mol,67.1 °C
GCAGTGGGAAACCACCGC ((.((((....)))).)),-23.4 kcal/mol,48.8 °C
GCTTTGGGAAACCAAAAC (.(((((....))))).),-19.8 kcal/mol,31.3 °C
GGGTATACGAAAGTACCC (((..(((....)))))),-24.4 kcal/mol,45.6 °C
GAAACGAAAGTTTC (((((....))))),-29.1 kcal/mol,53.4 °C
GCTCTGGGAAACCGGAGC ((((.((....)).)))),-52.9 kcal/mol,57.2 °C
GGAAACGAAAGTTTATCC ((((((....)))..))),-12.3 kcal/mol,25.6 °C
GAAGGGCGAAAGCCTTC (((.(((....)))))),-14.3 kcal/mol,50.8 °C
GATCGCCTAGCGATC ((((((...)))))),-30.6 kcal/mol,68.6 °C
GCGCTCGGAAACGAACGC (((.(((....))).))),-38.5 kcal/mol,55.7 °C
GTATCTGGAAACAGGTAC (((.(((....))).))),-36.2 kcal/mol,42.7 °C
GTGCATGGAAACACGCAC ((((.((....)).)))),-34.6 kcal/mol,47.7 °C
GCGGACGAAAGTCCCGC ((((((....))).))),-20.8 kcal/mol,67.1 °C
CGATCTCGGAAACGATCG (((..(((....)))))),-20.3 kcal/mol,36.7 °C
GGCAAAGAAATTTGCC ((((((....)))))),-36.8 kcal/mol,56 °C
GATCAAACGGTTGATC ((((((....)))))),-36 kcal/mol,44.2 °C

Sequence,folding enthalpy [1],Tm [2]
GCTTGGCGAAAGCCATGC ((.((((....)))).)),-27.2 kcal/mol,65.4 °C
GGAAGGCGAAAGCCTCC (((.(((....)))))),-14.1 kcal/mol,56.9 °C
GCATTCGAAAGAATGTGC ((((((....)))..))),-36.8 kcal/mol,50.6 °C
GTGTGCGAAAGCAGTCAC ((((((....)))..))),-16.5 kcal/mol,38.5 °C
GATCTTGAAAAGATC ((((((...)))))),-33.5 kcal/mol,54.8 °C
GTGGATGAAAATCCAC ((((((....)))))),-33.9 kcal/mol,59.9 °C
GTGCATGGAAACATGTGC (..((((....))))..),-25 kcal/mol,43 °C
GTTGGCGGAAACGCCGAC ((.((((....)))).)),-25 kcal/mol,59.4 °C
GATCATGGCTATGATC ((((((....)))))),-40.6 kcal/mol,53.7 °C
GCTGTCGGAAACGACGGC ((.((((....)))).)),-34.2 kcal/mol,64 °C
GATACCCCGAAAGGGATC (((..(((....)))))),-12.4 kcal/mol,33.3 °C
GGCTACGAAAGTATAGCC ((((((....)))..))),-25.1 kcal/mol,49.9 °C
GCTGGCGAAAGCCAGAGC ((((((....)))..))),-9.92 kcal/mol,63.3 °C
GATCTGTTCCAGATC ((((((...)))))),-30.4 kcal/mol,50.7 °C
GTAACGTCGAAAGACTAC (((..(((....)))))),-11.2 kcal/mol,28.7 °C
GCGATCGAAAGATACCGC ((((((....)))..))),-23.8 kcal/mol,37.2 °C
GTCTTTGGAAACAGAGAC ((((.((....)).)))),-26 kcal/mol,37.3 °C
GTGGGTCGAAAGACGCAC (((.(((....))).))),-34.3 kcal/mol,63.3 °C
GGGCGGGGAAACCCACCC (((.(((....))).))),-40.7 kcal/mol,54.6 °C
GATGTCGGAAACGACGTC ((.((((....)))).)),-31.3 kcal/mol,54.1 °C
AGCCTGAAAAGGCT (((((....))))),-18.2 kcal/mol,66.1 °C
GGACTCTCGAAAGAGTCC (((..(((....)))))),-42.7 kcal/mol,60.9 °C
GTTCATCGAAAGATAAAC (((.(((....))).))),-18.1 kcal/mol,31.5 °C
